# An excerpt weighted towards active compounds, which were near 6.7% of everything screened.
# PREPL inhibitor: human PREPL enzyme inhibition; Q4J6C6; recombinant PREPL, fluorescence polarization activity-based probe; inhibition, % at 5.96 µM; hit rate 0.68% among 320,000; AID 2751; in the data active = inhibition above about 43%;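 note: 0% = enzyme with DMSO and 100% = wells lacking enzyme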
# Target sequence (Q4J6C6 whole entry, looked up): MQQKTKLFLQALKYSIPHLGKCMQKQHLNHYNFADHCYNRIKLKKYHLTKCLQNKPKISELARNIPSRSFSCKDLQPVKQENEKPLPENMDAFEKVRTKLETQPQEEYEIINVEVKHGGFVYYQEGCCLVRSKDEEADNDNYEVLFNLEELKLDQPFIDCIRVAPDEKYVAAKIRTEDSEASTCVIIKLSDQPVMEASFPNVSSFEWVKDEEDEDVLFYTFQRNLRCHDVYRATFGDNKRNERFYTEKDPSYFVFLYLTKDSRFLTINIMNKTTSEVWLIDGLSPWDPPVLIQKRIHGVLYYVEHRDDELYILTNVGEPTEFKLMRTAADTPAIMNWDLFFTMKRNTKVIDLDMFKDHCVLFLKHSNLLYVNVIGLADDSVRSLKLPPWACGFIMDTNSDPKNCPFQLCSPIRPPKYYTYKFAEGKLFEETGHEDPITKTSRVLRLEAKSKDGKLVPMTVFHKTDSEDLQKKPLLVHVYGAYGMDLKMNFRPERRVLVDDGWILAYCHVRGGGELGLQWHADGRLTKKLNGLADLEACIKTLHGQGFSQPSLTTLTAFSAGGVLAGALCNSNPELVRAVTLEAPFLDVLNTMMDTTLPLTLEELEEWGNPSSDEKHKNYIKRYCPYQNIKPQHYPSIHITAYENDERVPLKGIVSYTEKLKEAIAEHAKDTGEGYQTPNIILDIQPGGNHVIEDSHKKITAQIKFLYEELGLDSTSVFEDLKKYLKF
# CHOP inh: inhibitors of CHOP induction in ER stress response; hit rate 3.8% among 220,000; CHO-K1 CHOP-promoter luciferase, tunicamycin-induced, 15-18 h; inhibition, % at 10 µM;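 active = compounds that reduced the stress-induced luciferase reporter signal by more than about 70% of percent inhibition, limit read from the data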;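 note: 0% = tunicamycin plus vehicle and 100% = wells without tunicamycin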
# Beta apoptosis: beta cell apoptosis inhibition; INS-1E cytokine-induced death, ATP luminescence, 48 h; percent of positive-control rescue, neutral wells zero; protection from apoptosis, % (no concentration beside the values); hit rate 0.8% among 300,000;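 active = Every replicate reaches about 75%, or at least half do and their mean reaches it too, limit read from the data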;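 note: 0% = cytokine-treated negative control wells and 100% = positive control rescue; higher means more ATP so stronger rescue from cytokine killing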
# CSC inhib: blocks cancer stem cells | cancer stem cell-like cells viability, luminescence | inhibition, % at 7.5 µM | hit rate 1.1% among 300,000; in the data active = inhibition above about 75%; tested in HMLE shEcad cells
# T cruzi inh: blocks replication of Trypanosoma cruzi; T. cruzi beta-gal in NIH3T3, luminescence, 90 h; AID 1885; inhibition, % (no concentration beside the values); hit rate 1.4% among 300,000;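 active = mean inhibition across valid replicates above about 55%, limit read from the data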;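 note: signal also drops with host cell toxicity which is not excluded here; 0% = plate median of DMSO wells and 100% = zero luminescence signal; higher percent means less beta-gal luminescence so fewer parasites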
#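 Assay system: NIH/3T3 host cells with β-galactosidase reporter T. cruzi; input: 5,000 host fibroblasts per well; compound: single 50 nL compound addition per well in DMSO; timing: ≥90 h infection period, 3 h prior cell attachment; measured by: GalScreen β-gal luminescence, detergent lysis, 60 min; evaluation: percent inhibition of parasite-derived β-gal signal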
# NR3A LBD binder: modulators (binders) of human NR3A ligand-binding domain; NR3A LBD differential scanning fluorimetry, Tm shift; 0% = protein alone, 100% = glycine-bound protein; Tm shift relative to glycine control, % at 25 µM; hit rate 2.5% among 340,000; AID 1259313;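 active = melting temperature shift of at least 10% of the positive control shift, at one fixed dose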
# * marks the source's active call; other numbers are inactive results; · = not tested or not shown.
SMILES,PREPL inhibitor,CHOP inh,Beta apoptosis,CSC inhib,T cruzi inh,NR3A LBD binder
O=C(Nc1ccc(N2CCN(Cc3ccccc3F)CC2)cc1)c1ccc([N+](=O)[O-])o1,26,·,48,103*,22,-5
Fc1ccc2nc(Nc3nc4cc5c(cc4s3)OCCO5)sc2c1,28,21,4,50,7,4
O=C(CCC(=O)c1cccs1)NCc1ccccc1Cl,19,·,1,10,·,1
COc1ccccc1N(CC(=O)N/N=C/c1c(O)ccc2ccccc12)S(C)(=O)=O,7,61,87*,25,7,-4
COCCN1C(=O)c2oc3ccccc3c(=O)c2C1c1cccc(O)c1 (configuration not stated),5,34,7,1,-1,0
CCOc1ccc(-n2c(-c3ccc(Cl)cc3)c[n+]3c2SCC3)cc1,22,-10,73,-16,62*,0
O=C(Nc1nc(-c2ccc(Cl)s2)cs1)c1cccs1,10,62,8,-6,76*,17*
Cc1ccc(NC(=S)/N=C(\N)Nc2nc(C)c3cc(C)c(C)cc3n2)cc1C,-1,-14,0,0,61*,3
CCc1ccccc1N(C)C(=O)CCc1nc(-c2ccc(C)cc2)no1,5,77*,·,2,11,2
N#C/C(=C\C=C\c1ccccc1[N+](=O)[O-])C(=O)NC1CCCCC1,-4,32,-15,82*,-19,-4
FC(F)Oc1ccc(NC(=S)NCc2ccccc2)cc1,11,5,-10,5,-11,4
Nc1nonc1-n1nnc(C(=O)N/N=C/c2cc(Br)cs2)c1-c1ccccc1,14,·,-1,·,-15,15*
Cn1cccc1/C=N/NC(=O)Cc1cccs1,0,-17,105*,3,-3,3
Cc1conc1NC(c1cccs1)c1ccc2cccnc2c1O (configuration not stated),-2,·,106*,101*,29,·
CCCCn1c(=O)[nH]c2nc3cc(NC(C)=O)ccc3nc2c1=O,-6,-5,-1,-9,-8,1
O=C(NCc1cccnc1)c1ccc(-c2ccccc2[N+](=O)[O-])o1,-1,18,5,-9,2,-3
O=C(NCCN1C(=O)S/C(=C\c2ccccc2)C1=O)C1CCN(S(=O)(=O)c2cccs2)CC1,11,19,-5,0,3,15*
O=C(N/N=C/c1ccccn1)c1c[nH]c2ccccc12,6,9,3,6,-11,4
COc1cc(OC)cc(C(=O)N[C@H](C(=O)OCC(=O)Nc2cccnc2Cl)C(C)C)c1,1,·,-3,·,·,-2
Cc1c2c(n3c(nc4ccccc43)c1C#N)N(c1ccccc1)CC2,·,4,·,·,·,·
O=C(O)c1ccc(/C=N/Nc2ccc(C(F)(F)F)cn2)cc1,·,1,·,·,-18,0
Oc1ccc(/C=N/Nc2ncc(Br)cn2)c(O)c1,7,54,87*,91*,-8,31*
N#C/C(=N\Nc1cc(Cl)cc(Cl)c1)c1nnc2n1CCCCC2,0,39,14,36,15,-5
C=CCc1cc(Cl)ccc1OCCN(C)C,15,-1,-1,-10,57*,1
Cn1c(=O)n(C)c2cc(N3CCOCC3)c(NC(=O)c3ccc(F)cc3)cc21,8,·,4,-11,-11,-3
SMILES,PREPL inhibitor,CHOP inh,Beta apoptosis,CSC inhib,T cruzi inh,NR3A LBD binder
Cc1cccc(NC(=O)c2c(O)c3cccc4c3n(c2=O)CCC4)n1,·,-5,·,·,·,·
O=C(Nc1nc(-c2ccccn2)cs1)c1ncc(Cl)c(Cl)c1Cl,-3,54,16,-12,35,-2
CC(NC(=O)COc1ccccc1-c1ccccc1)c1ccccc1 (configuration not stated),-1,77*,0,4,9,3
O=C(Nc1ccc2c(c1)oc1ccccc12)c1ccc(Br)o1,-16,30,6,11,18,29*
O=C(Nc1nc(-c2ccc(F)c(F)c2)cs1)c1cnccn1,0,8,5,0,-4,5
CCOc1ccccc1N(C(=O)CNC(=O)c1ccco1)C(C(=O)NC(C)(C)C)c1ccncc1 (configuration not stated),2,25,0,7,0,395*
Cc1ccsc1/C=C/c1ccc2cccc(O)c2n1,14,38,22,92*,22,-18
COc1ccccc1C(=O)NCCC(=O)NCc1ccccn1,5,·,-3,2,·,-3
CC1CCc2c(sc3ncn(CCO)c(=O)c23)C1 (configuration not stated),3,-10,2,-12,-12,0
Cc1c(C(=O)OC(C)C)sc(NC(=O)c2cnccn2)c1C(=O)OC(C)C,·,·,·,·,·,-2
Oc1ccccc1/C=N/Nc1cc(N2CCCC2)nc(N2CCCC2)n1,29,4,16,-5,57*,-4
FC(F)(F)c1cc(-c2ccco2)nc(NCc2cccs2)n1,-3,-24,·,-6,22,-5
C/C(CC(=O)Nc1ccc(F)cc1F)=N\NC(=O)C(=O)N1CCCCC1,12,·,-1,-7,-5,·
Cc1ccc2c(-c3csc(N)n3)c[nH]c2c1,28,·,-3,1,-8,·
CC(C)Cc1nnc(NC(=O)c2cc([N+](=O)[O-])ccc2N2CCOCC2)s1,5,·,4,-1,4,2
c1ccc(-c2nnc3sc(CN4CCc5ccccc54)cn23)cc1,34,21,17,76*,-29,7
Brc1ccc(-n2cc(-c3ccccc3)c3c(NN4CCOCC4)ncnc32)cc1,4,17,-7,66,24,-2
CC(C)C(=O)Nc1ccc(NC(=S)NC(=O)c2cc3ccccc3o2)cc1,5,-20,·,2,-11,17*
O=C(CSc1nnc(CCCN2C(=O)c3cccc4cccc(c34)C2=O)n1-c1ccccc1)N1CCN(CCO)CC1,6,11,-8,·,17,7
O=S(=O)(c1cccc(C(F)(F)F)c1)c1ccc(O)cn1,3,·,·,-5,·,11*
CCOC(=O)c1ccc(NC(=O)CCc2nc(-c3ccc(Cl)cc3)no2)cc1,-21,73*,-4,11,29,3
O=C(NN1C(=O)C2C(c3ccccc3)C=CC(c3ccccc3)C2C1=O)c1cccc(Br)c1 (configuration not stated),-17,61,-8,8,11,20*

# Source: PubChem BioAssay (several laboratories)
